Calls of active or inactive are those of the source. The rule behind the calls is not given here.
What was measured:
[1] = Selectivity index, ratio of IC50 for cytotoxicity against human GES1 cells to IC50 for antiproliferative activity against human MGC-803 cells; type: toxicity, cell-based; conditions: GES1 cells and MGC-803 cells, read-out: Ratio IC50
MGC-803 [2] = assay: Inhibition of colony formation in human MGC-803 cells at 1 uM incubated for 9 days by crystal violet staining based analysis relative to control; type: functional; conditions: MGC-803, 216 h, time 9 day
Summary of the method: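 Clonogenic assay: MGC-803 cells grown 9 days with 0, 1, 2 or 3 μM; colonies counted and inhibition rate calculated against untreated control; mean ± SD of three independent experiments.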

MGC-803 [3] = assay: Induction of apoptosis in human MGC-803 cells assessed as cell rounding up at 5 to 10 uM incubated for 24 hrs by Hoechst 33342 staining based fluorescence microscopic analysis; type: functional; conditions: dose 5-10 µM
Summary of the method: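 MGC-803 cells exposed to 0, 5, 7.5 or 10 μM; cell morphology imaged and nuclear morphology examined by staining. Mean ± SD, three independent experiments.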

MGC-803 [4] = assay: Induction of apoptosis in human MGC-803 cells assessed as nuclear fragmentation at 5 to 10 uM incubated for 24 hrs by Hoechst 33342 staining based fluorescence microscopic analysis; type: functional, cell-based; conditions: dose 5-10 µM
Summary of the method: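 MGC-803 cells treated at 0, 5, 7.5 and 10 μM; cell morphology and nuclear morphology (fragmentation, condensation) examined by staining and imaging; three independent experiments, mean ± SD.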

MGC-803 [5] = assay: Induction of apoptosis in human MGC-803 cells assessed as viable cells at 5 uM incubated for 24 hrs by Annexin V-FITC/PI staining based flow cytometric analysis (reference value: 90.3 %); type: functional; conditions: read-out: Activity
MGC-803 [6] = assay: Induction of apoptosis in human MGC-803 cells assessed as late apoptotic cells at 10 uM incubated for 24 hrs by Annexin V-FITC/PI staining based flow cytometric analysis (reference value: 3.8 %); type: functional
MGC-803 [7] = assay: Induction of apoptosis in human MGC-803 cells assessed as necrotic cells at 10 uM incubated for 24 hrs by Annexin V-FITC/PI staining based flow cytometric analysis (reference value: 2.0 %); type: functional
MGC-803 [8] = assay: Induction of apoptosis in human MGC-803 cells assessed as viable cells at 5 uM incubated for 48 hrs by Annexin V-FITC/PI staining based flow cytometric analysis (reference value: 96.7 %); type: functional; conditions: read-out: Activity
MGC-803 [9] = assay: Induction of apoptosis in human MGC-803 cells assessed as necrotic cells at 5 uM incubated for 48 hrs by Annexin V-FITC/PI staining based flow cytometric analysis (reference value: 0.3 %); type: functional
MGC-803 [10] = assay: Induction of apoptosis in human MGC-803 cells assessed as viable cells at 7.5 uM incubated for 48 hrs by Annexin V-FITC/PI staining based flow cytometric analysis (reference value: 96.7 %); type: functional; conditions: read-out: Activity
MGC-803 [11] = assay: Induction of apoptosis in human MGC-803 cells assessed as necrotic cells at 7.5 uM incubated for 48 hrs by Annexin V-FITC/PI staining based flow cytometric analysis (reference value: 0.3 %); type: functional
MGC-803 [12] = assay: Induction of apoptosis in human MGC-803 cells assessed as necrotic cells at 10 uM incubated for 48 hrs by Annexin V-FITC/PI staining based flow cytometric analysis (reference value: 0.3 %); type: functional
MGC-803 [13] = assay: Cell cycle arrest in human MGC-803 cells assessed as S phase cells at 5 uM incubated for 24 hrs by RNase/PI staining based flow cytometric analysis (reference value: 27.1%); type: functional
MGC-803 [14] = assay: Cell cycle arrest in human MGC-803 cells assessed as G2/M phase cells at 7.5 uM incubated for 24 hrs by RNase/PI staining based flow cytometric analysis (reference value: 15.11%); type: functional
MGC-803 [15] = assay: Cell cycle arrest in human MGC-803 cells assessed as S phase cells at 10 uM incubated for 24 hrs by RNase/PI staining based flow cytometric analysis (reference value: 27.1%); type: functional
MGC-803 [16] = assay: Induction of mitochondrial dysfunction in human MGC-803 cells assessed as increase in ratio of green to red fluorescence intensity incubated for 24 hrs by JC-1 staining based fluorescence microscopic analysis; type: functional, cell-based; conditions: dose 5-10 µM
MGC-803 [17] = assay: Induction of apoptosis in human MGC-803 cells assessed as decrease in Bcl-2 protein expression at 5 to 10 uM incubated for 24 hrs by Western blot analysis; type: functional, cell-based; conditions: dose 5-10 µM
Summary of the method: (§1)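 After 24 h exposure of MGC-803 cells, Bcl-2, Mcl-1, Bax and cytochrome c release assessed by Western blot with band quantitation; mean ± SD from three independent experiments.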

MGC-803 [18] = assay: Induction of apoptosis in human MGC-803 cells assessed as activation of cytochrome C release from mitochondria to cytoplasm incubated for 24 hrs by Western blot analysis; type: functional, cell-based; conditions: dose 5-10 µM; summary of the method: as §1
MGC-803 [19] = assay: Induction of mitochondrial dysfunction in human MGC-803 cells assessed as upregulation of cleaved PARP expression at 5 to 10 uM incubated for 24 hrs by Western blot analysis; type: functional, cell-based; conditions: dose 5-10 µM
Summary of the method: (§2)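 Western blot of caspase 9, 3, 7, PARP and γH2A.X in MGC-803 lysates after 24 h exposure to 5, 7.5 or 10 μM; band quantitation; mean ± SD from three independent experiments.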

MGC-803 [20] = assay: Induction of mitochondrial dysfunction in human MGC-803 cells assessed as downregulation of procaspase-9 expression at 5 to 10 uM incubated for 24 hrs by Western blot analysis; type: functional, cell-based; conditions: dose 5-10 µM; summary of the method: as §2
[21] = Activation of MAPK pathway in human MGC-803 cells assessed as change in p38 total expression at 5 to 10 uM incubated for 24 hrs by Western blot analysis; type: cell-based; conditions: dose 5-10 µM
[22] = Activation of MAPK pathway in human MGC-803 cells assessed as change in Erk5 total expression at 5 to 10 uM incubated for 24 hrs by Western blot analysis; type: cell-based; conditions: dose 5-10 µM
[23] = Toxicity in SCID mouse xenografted with human MGC-803 cells assessed as effect on body weight at 12.5 to 25 mg/kg, IG administered for 21 days; type: organism-based; conditions: in vivo, po, 504 h, dose 12.5-25 mg/kg, time 21 day
Summary of the method: (§3)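 SCID mice bearing subcutaneous MGC-803 xenografts (right side) dosed with 12.5 or 25 mg/kg over 21 days, 0.5% CMC-Na vehicle as control; body weight and tumor size monitored periodically; major organs examined histopathologically at end; means ± SD.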

MGC-803 [24] = assay: Antitumor activity against human MGC-803 cells xenografted in SCID mouse assessed as decrease in average tumor weight at 12.5 mg/kg, IG administered for 21 days relative to control; type: functional; design: scale not given: the % may be the effect or the level left; conditions: time 21 day
Summary of the method: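 MGC-803 cells implanted subcutaneously on the right side of SCID mice; dosed at 12.5 or 25 mg/kg in 0.5% CMC-Na (vehicle control) for 21 days. Body weight and tumor size recorded periodically; tumors excised and weighed at end. Means ± SD.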

[25] = Toxicity in SCID mouse xenografted with human MGC-803 cells assessed as effect on heart at 12.5 to 25 mg/kg, IG administered for 21 days by H&E staining based histopathological analysis; type: organism-based; conditions: in vivo, po, 504 h, dose 12.5-25 mg/kg, time 21 day; summary of the method: as §3
[26] = Toxicity in SCID mouse xenografted with human MGC-803 cells assessed as effect on spleen at 12.5 to 25 mg/kg, IG administered for 21 days by H&E staining based histopathological analysis; type: organism-based; conditions: in vivo, po, 504 h, dose 12.5-25 mg/kg, time 21 day; summary of the method: as §3
[27] = Toxicity in SCID mouse xenografted with human MGC-803 cells assessed as effect on lung at 12.5 to 25 mg/kg, IG administered for 21 days by H&E staining based histopathological analysis; type: organism-based; conditions: in vivo, po, 504 h, dose 12.5-25 mg/kg, time 21 day; summary of the method: as §3

With `Cc1cc(N2CC[C@@H](C)[C@@H](N(C)c3ncnc4[nH]ccc34)C2)n2nc(SCc3ccc(C(F)(F)F)cc3)nc2n1` the selectivity ratio [1] was 6.5, the inhibition at 1 µM (MGC-803 [2]) was 31% and the Activity (MGC-803 [3]) was “Active”. The Activity (MGC-803 [4]) was “Active”, the viability at 5 µM (MGC-803 [5]) was 81.7% and the Activity (MGC-803 [6]) was 28%. It also gave an Activity (MGC-803 [7]) of 2.2%, a viability at 5 µM (MGC-803 [8]) of 73.4% and an Activity (MGC-803 [9]) of 0.9%. For the same molecule, the viability at 7.5 µM (MGC-803 [10]) was 22.1%, the Activity (MGC-803 [11]) was 1.6% and the Activity (MGC-803 [12]) was 0.9%. It also gave an Activity (MGC-803 [13]) of 30.04%, an Activity (MGC-803 [14]) of 12.24% and an Activity (MGC-803 [15]) of 28.14%. The Activity (MGC-803 [16]) was “Dose-Dependent Effect”, the Activity (MGC-803 [17]) was “Active” and the Activity (MGC-803 [18]) was “Dose-Dependent Effect”. For the same molecule, the Activity (MGC-803 [19]) was “Active”, the Activity (MGC-803 [20]) was “Active” and the Activity [21] was “inactive”. For the same molecule, the Activity [22] was “inactive”, the Activity [23] was “Non-Toxic” and the Activity (MGC-803 [24]) was 56.8%. For the same molecule, the Activity [25] was “Non-Toxic”, the Activity [26] was “Non-Toxic” and the Activity [27] was “Non-Toxic”.

Source: ChEMBL document CHEMBL5244249, “Discovery of tofacitinib derivatives as orally active antitumor agents based on the scaffold hybridization strategy” (Eur J Med Chem, 2020)
